Results reported in ChEMBL document CHEMBL1649277, “Inhibition of herpesvirus replication by 5-substituted 4'-thiopyrimidine nucleosides” (Antimicrob Agents Chemother, 2009).
Active and inactive are the calls of the source. The rule behind the calls is not given here.

Experiments:
[1] = Cytotoxicity against human Akata cells after 3 days by MTS assay; type: cell-based
Procedure, shortened: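 Akata cells were plated as for the EBV assay but not induced with anti-IgG. Viability was read at the same time as the antiviral endpoint: MTS was added, plates incubated 4 h at 37°C, and formazan absorbance read at 490 nm. Medium-only control wells were included. CC50 was the concentration reducing viable cells by 50%.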

[2] = system: Human gammaherpesvirus 8; assay: Antiviral activity against Human herpesvirus 8 infected in human BCBL1 cells assessed as inhibition of viral replication after 7 days; type: functional, organism-based; conditions: Human gammaherpesvirus 8, BCBL1, 168 h
Procedure, shortened: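 BCBL1 cells in RPMI 1640 with 10% FBS, compound diluted in triplicate wells with a top concentration of 100 μM. Lytic infection was induced with phorbol 12-myristate 13-acetate at 100 ng/ml final. After 7 days at 37°C in humidified CO2, viral DNA in total DNA was measured by TaqMan qPCR. EC50 was taken as 50% reduction of viral DNA.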

[3] = system: Human alphaherpesvirus 1; assay: Antiviral activity against HSV1 B-2006 harboring frameshift mutation at Q185 in TK infected in HFF after 3 days by plaque reduction assay; type: functional, organism-based; conditions: Human alphaherpesvirus 1, B-2006, 72 h
Procedure, shortened: (§1)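 Confluent HFF monolayers (passage <10) were infected in triplicate wells at 20–30 plaques per well, with 1 h adsorption and rocking every 15 min. Six serial dilutions (top 100 μM) were made in MEM with 2% FBS and pooled human immunoglobulin. Cells were incubated 3 days and stained with crystal violet. Plaques were counted, and EC50 was interpolated from plaque reduction.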

[4] = Selectivity index, ratio of CC50 for HFF to EC50 for […] infected in HFF
[5] = system: Human alphaherpesvirus 2; assay: Antiviral activity against HSV2 infected in BALB/c mouse assessed as virus-induced mortality rate at […], po BID administered 48 hrs post infection; type: functional
[6] = system: Human alphaherpesvirus 1; assay: Antiviral activity against HSV1 E377 infected in HFF after 3 days by plaque reduction assay; type: functional, organism-based; conditions: Human alphaherpesvirus 1, E377, 72 h; procedure, shortened: as §1
[7] = Antiviral activity against Human herpesvirus 6 GS infected in human HSB2 cells assessed as inhibition of viral replication after 7 days; type: functional, cell-based, Human herpesvirus 6 (strain GS); conditions: Human betaherpesvirus 6A, HSB2, 168 h
Procedure, shortened: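 HSB-2 cells, 2 × 10^4 per well in RPMI 1640 with 10% FBS, received compound dilutions in triplicate wells. Cells were infected with HHV-6A strain GS and kept 7 days at 37°C. Total DNA was denatured and immobilized on nylon membrane. Viral DNA was then measured by digoxigenin-labeled probe hybridization and anti-hapten antibody detection with densitometric quantitation.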

[8] = system: Human alphaherpesvirus 2; assay: Antiviral activity against HSV2 infected in BALB/c mouse assessed as virus-induced mortality rate at 10 mg/kg, po BID administered 48 hrs post infection; type: functional
[9] = system: Human alphaherpesvirus 3; assay: Antiviral activity against VZV Ellan infected in HFF after 8 to 10 days by plaque reduction assay; type: functional, organism-based; conditions: Human alphaherpesvirus 3, Ellan
Procedure, shortened: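 Plaque reduction on confluent HFF monolayers in triplicate wells: 1 h adsorption, then six serial compound dilutions (top 100 μM) in MEM with 2% FBS, no immunoglobulin. Incubation was 8 days for HCMV and 10 days for VZV. Plaques were stained with 0.017% neutral red in PBS and counted microscopically. EC50 was interpolated at 50% plaque reduction.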

[10] = system: Human alphaherpesvirus 1; assay: Antiviral activity against HSV1 PAA5 harboring polymerase R842S mutant gene infected in HFF after 3 days by plaque reduction assay; type: functional, organism-based; conditions: Human alphaherpesvirus 1, PAA5, 72 h; procedure, shortened: as §1
[11] = system: Human alphaherpesvirus 2; assay: Antiviral activity against HSV2 11680 harboring TK R223H mutant gene infected in HFF after 3 days by plaque reduction assay; type: functional, organism-based; conditions: Human alphaherpesvirus 2, 11680, 72 h; procedure, shortened: as §1
[12] = Selectivity index, ratio of CC50 for human HSB2 cells to EC50 for Human herpesvirus 6 GS infected in human HSB2 cells; type: toxicity, cell-based; conditions: read-out: Ratio CC50/EC50
[13] = system: Human alphaherpesvirus 2; assay: Antiviral activity against HSV2 infected in BALB/c mouse assessed as virus-induced mortality rate at 10 mg/kg, po BID administered 72 hrs post infection; type: functional
[14] = system: Human betaherpesvirus 5; assay: Antiviral activity against human cytomegalovirus VR4955 harboring UL54 T700A mutant gene infected in HFF after 8 to 10 days by plaque reduction assay; type: functional, organism-based; conditions: Human betaherpesvirus 5, VR4955
Procedure, shortened: (§2)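 Plaque reduction in confluent HFF with six serial dilutions (top 100 μM) and no immunoglobulin added. Virus was adsorbed 1 h on triplicate wells. Cells were incubated 8 days, stained with 0.017% neutral red in PBS, and plaques counted. EC50 is the concentration reducing plaque number by 50%.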

[15] = system: Human alphaherpesvirus 2; assay: Antiviral activity against HSV2 infected in BALB/c mouse assessed as virus-induced mortality rate at […], po BID administered 24 hrs post infection; type: functional
[16] = system: Human alphaherpesvirus 2; assay: Antiviral activity against HSV2 harboring frameshift mutation in TK infected in HFF after 3 days by plaque reduction assay; type: functional, organism-based; conditions: Human alphaherpesvirus 2, 72 h; procedure, shortened: as §1
[17] = system: Human alphaherpesvirus 2; assay: Antiviral activity against 4'-thioIDU-resistant HSV2 infected in HFF after 3 days by plaque reduction assay; type: functional, organism-based; conditions: Human alphaherpesvirus 2, 72 h; procedure, shortened: as §1
[18] = system: Human alphaherpesvirus 2; assay: Antiviral activity against HSV2 infected in BALB/c mouse assessed mean time to virus-induced death at 10 mg/kg, po BID administered 48 hrs post infection; type: functional
[19] = system: Human alphaherpesvirus 2; assay: Antiviral activity against 4'-thioIDU-resistant HSV2 infected in HFF assessed as inhibition of viral DNA synthesis-associated incorporation in DNA by immunofluorescence assay; type: functional, organism-based
Procedure, shortened: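 HFF on coverslips were infected with HSV-2 MS or the resistant isolate (MOI 0.2 PFU/cell) for 48 h. Cells were pulsed with BrdUrd or 10 μM test compound for 30 min before fixation. Incorporation was detected with a cross-reacting anti-BrdUrd monoclonal antibody, infected cells with anti-155-kDa nucleocapsid antibody, and nuclei with DAPI.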

[20] = system: Human alphaherpesvirus 2; assay: Antiviral activity against HSV2 MS infected in HFF after 3 days by plaque reduction assay; type: functional, organism-based; conditions: Human alphaherpesvirus 2, MS, 72 h
Procedure, shortened: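 Confluent primary HFF monolayers (passage <10), triplicate wells, virus dosed at 20–30 plaques/well. Adsorption was 1 h with rocking every 15 min. Six serial dilutions, top 100 μM, were made in MEM with 2% FBS plus pooled human immunoglobulin. After 3 days, wells were stained with 0.1% crystal violet in 20% methanol and plaques counted microscopically. EC50 was interpolated.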

[21] = system: Human alphaherpesvirus 2; assay: Antiviral activity against HSV2 13077 harboring TK R223H mutant gene infected in HFF after 3 days by plaque reduction assay; type: functional, organism-based; conditions: Human alphaherpesvirus 2, 13077, 72 h; procedure, shortened: as §1
[22] = system: Human betaherpesvirus 5; assay: Antiviral activity against human cytomegalovirus RC314 harboring UL97 K355M mutant gene infected in HFF after 8 to 10 days by plaque reduction assay; type: functional, organism-based; conditions: Human betaherpesvirus 5, RC314; procedure, shortened: as §2
[23] = system: Human alphaherpesvirus 2; assay: Antiviral activity against HSV2 infected in BALB/c mouse assessed as virus-induced mortality rate at 30 mg/kg, po BID administered 72 hrs post infection; type: functional

Compound: O=c1[nH]c(=O)n([C@H]2C[C@H](O)[C@@H](CO)S2)cc1I
- CC50 at 72 h [1]: 0.68 µM
- EC50 [2]: > 4 µM
- EC50 [3]: > 444 µM
- Ratio CC50/EC50 [4]: > 1250
- Activity [5]: 93%
- EC50 [6]: 1.2 µM
- EC50 [7]: > 100 µM
- Activity [8]: 73%
- EC50 [9]: 2 µM
- EC50 [10]: 28 µM
- EC50 [11]: 246 µM
- selectivity ratio [12]: 1
- Activity [13]: 73%
- EC50 [14]: 8 µM
- Activity [15]: 100%
- EC50 [16]: 77 µM
- EC50 [17]: 57 µM
- Time [18]: 10.4 days
- inhibition [19]: inactive
- EC50 [20]: 0.45 µM
- EC50 [21]: > 343 µM
- EC50 [22]: 6.5 µM
- Activity [23]: 100%
